# PTEN del growth: suppresses growth of cells with PTEN deletion | HCT116 PTEN-null viability, CellTiter-Glo, 60 h; active compounds read low | viability, % at 10 µM | actives 1.2% (n = 140,000) | AID 827;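 active = viability at or below a set limit, 4 SD under the median of all tested compounds, cut at about 3.7% in these data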;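 also: PTEN knockout HCT116 line with beta catenin targeted HCT116 as companion control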
# TNAP inh no acc: inhibitors of human TNAP without phosphate acceptor. P05186. AID 1012. purified TNAP, CDP-star luminescence, 30 min. inhibition, % at 20 µM. actives 0.26% (n = 200,000);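 active = tissue-nonspecific alkaline phosphatase inhibition above about 50% at 20 µM in the single-dose screen, limit read from the data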
# Target sequence (P05186 whole entry, looked up): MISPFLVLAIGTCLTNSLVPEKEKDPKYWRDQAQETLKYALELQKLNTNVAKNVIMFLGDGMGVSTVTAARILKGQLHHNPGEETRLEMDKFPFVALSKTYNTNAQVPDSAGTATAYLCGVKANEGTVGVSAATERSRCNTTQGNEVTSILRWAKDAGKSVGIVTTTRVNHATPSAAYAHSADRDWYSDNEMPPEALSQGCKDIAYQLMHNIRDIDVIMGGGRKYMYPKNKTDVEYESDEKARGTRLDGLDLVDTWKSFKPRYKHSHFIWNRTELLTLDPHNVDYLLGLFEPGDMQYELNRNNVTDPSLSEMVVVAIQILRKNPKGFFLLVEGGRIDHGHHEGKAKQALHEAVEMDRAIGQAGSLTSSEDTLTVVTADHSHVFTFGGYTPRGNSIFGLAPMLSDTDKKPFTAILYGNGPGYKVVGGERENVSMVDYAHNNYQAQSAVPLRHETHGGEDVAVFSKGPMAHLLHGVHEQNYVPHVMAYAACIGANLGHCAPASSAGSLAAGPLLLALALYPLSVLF
# TNAP act hi DEA: increases human TNAP activity under high phosphate acceptor concentration; purified TNAP, CDP-star luminescence, 1 M DEA, 30 min; active compounds read high; 0 = EDTA background, 1 = DMSO-only activity; 200,000 tested, under 10 active; activation factor at 20 µM;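 active = activation factor at least 2 at 20 µM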
#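 Test system – human TNAP · Doses – 20 µM single point · Incubation – 30 min, room temperature · Signal – luminescent substrate turnover signal · Read-out basis – activation factor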
# bCat KO growth: beta-catenin-lacking colon tumor cell growth suppression. HCT116 beta-catenin knockout viability, CellTiter-Glo, 60 h; active compounds read low. viability, % at 10 µM. actives 1.5% (n = 140,000). AID 818;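 active = viability at or under a set limit, the compound median less 4 SD, cut at about 6% in these data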
# L major viab: Leishmania major promastigote growth inhibition; inhibition, % at 10 µM; Leishmania major promastigotes, resazurin fluorescence viability; actives 9% (n = 200,000); in the data active = inhibition above about 50%;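 also: promastigotes grown with compound for 44 hours at 28 °C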
# TNAP inh hiacc: inhibitors of human TNAP at high phosphate acceptor concentration; AID 1135; P05186; inhibition, % at 20 µM; purified TNAP, CDP-star luminescence, 1 M DEA; actives 0.03% (n = 200,000);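 active = over 50% inhibition of tissue-nonspecific alkaline phosphatase at 20 µM in the single-dose screen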
# Numbers stand for hits; . = inactive; / = not tested or not shown. The list is not random: actives were taken first. Their share in the collection is about 9.6%.
SMILES,PTEN del growth,TNAP inh no acc,TNAP act hi DEA,bCat KO growth,L major viab,TNAP inh hiacc
Cc1c(Cl)cnc(NC(=O)COC(=O)c2cc3c(s2)CCC(C)C3)c1Cl (centres undefined),.,.,.,.,.,.
Cc1ccccc1-c1ncc(CN2CCN(C3CCCCC3)C(CCO)C2)cn1 (centres undefined),/,.,.,/,56,.
COc1ccc(C(=NNc2ccccc2C(=O)O)c2ccc(OC)cc2)cc1,.,.,.,.,.,.
CCS(=O)(=O)N1CCN(c2cc3c(cc2[N+](=O)[O-])n(C)c(=O)n3C)CC1,/,.,.,/,.,.
COc1ccc(/C=C2\SC(=N)N(c3nccs3)C2=O)cc1OC,.,.,.,.,97,.
CCN(CC)c1ccc(N=Cc2ccc([N+](=O)[O-])o2)cc1,1.9,.,.,4.7,91,.
Cc1ccc(S(=O)(=O)Nc2ccc(C(=O)OCC(=O)N(CCC#N)c3ccccc3)cc2)cc1C,.,.,.,.,.,.
CCOC(=O)C1=C(C)N=c2s/c(=C\c3ccc(OC(C)=O)cc3)c(=O)n2C1/C=C/c1ccccc1 (centres undefined),.,.,.,.,100,.
C/C=C(\CS(=O)(=O)c1ccccc1)S(=O)(=O)c1ccccc1,.,.,.,.,.,.
CC/C(=N\O)c1c(O)c2c(n(-c3ccccc3)c1=O)CCCC2,.,.,.,.,.,.
Cc1ccc(-c2nnc(-c3ccc(NC(=O)Cc4cccs4)cc3)o2)cc1,1.4,.,.,1.2,.,.
COc1ccccc1/C=C/C(=O)c1ccc(NC(C)=O)cc1,.,.,.,.,100,.
COc1ccc(CCNC(=O)c2ccc(C)s2)cc1OC,/,.,.,/,.,.
COc1ccccc1C1NC=C([N+](=O)[O-])C=C1[N+](=O)[O-] (centres undefined),.,57,.,.,.,.
COC(=O)C1=C(C)Nc2sc(C(N)=O)c(N)c2C1c1ccncc1 (centres undefined),.,.,.,.,.,.
CCOC(=O)CN(C(=O)CSc1nnc(Cc2ccccc2)n1-c1ccc(C)cc1)c1ccccc1,.,.,.,.,99,.
Cc1ccc(N2C(=O)C3C4C=CC(CNC(=S)Nc5ccc(F)cc5)(O4)C3C2=O)cc1 (centres undefined),.,.,.,.,67,.
N#C/C(=C\c1ccc(Sc2nc3ccccc3[nH]2)o1)c1ccccc1,.,.,.,.,.,.
CC/C(=C(\c1ccc(O)cc1)c1ccc(OCCN(C)C)cc1)c1ccccc1,/,.,.,/,/,.
COC(=O)c1c(NC(NC(=O)C(C)(C)C)C(Cl)(Cl)Cl)sc2c1CCC2 (centres undefined),.,.,.,.,51,.
CCC(C)(C)NC(=O)C(c1cccnc1)N(C(=O)c1csnn1)c1ccccc1 (centres undefined),/,.,.,/,.,.
OC(COc1ccc(OCc2ccccc2)cc1)CN1CCCCC1 (centres undefined),.,.,.,.,96.2,.
CC(OC(=O)c1ccc2c(c1)C(=O)N(Cc1ccncc1)C2=O)C(=O)Nc1cccc(Cl)c1Cl (centres undefined),.,.,.,.,.,.
CC(=O)N(CCO)Cc1cc2cc(C)cc(C)c2[nH]c1=O,.,.,.,.,.,.
CC(=O)N1CCc2cc(S(=O)(=O)CCC(=O)NCc3ccco3)ccc21,/,.,.,/,.,.
SMILES,PTEN del growth,TNAP inh no acc,TNAP act hi DEA,bCat KO growth,L major viab,TNAP inh hiacc
COc1cc(OC)c(OC)cc1/C=C/C(=O)c1ccc(NS(=O)(=O)c2ccc(C)cc2)cc1,.,.,.,.,62,.
COC(=O)c1ccc(N/C(=N/S(=O)(=O)c2ccccc2)c2ccccc2)cc1,.,.,.,.,.,.
COc1ccc(C(=O)C2CCCN(Cc3cnc(N4CCCC4)s3)C2)cc1OC (centres undefined),/,.,.,/,72,.
c1cncc(C(c2nnnn2C2CCCCC2)N2CCN3CCCC3C2)c1 (centres undefined),.,.,.,.,.,.
CC1CCN(C(=O)C(C)c2ccc([N+](=O)[O-])cc2)CC1 (centres undefined),/,.,.,/,.,.
O=C(C1CCCN(Cc2ccccc2)C1)N1CCc2ccccc2C1 (centres undefined),.,.,.,.,96.4,.
CCCOc1ccc(C(O)(CCC)CCN2CCCCC2)cc1 (centres undefined),.,.,.,.,.,.
COc1ccc(CCNS(=O)(=O)c2cc(C(=O)O)c(Cl)cc2Cl)cc1,/,.,.,/,.,.
Cc1nc(C)c(CCNC(=O)c2ccccc2Br)s1,.,.,.,.,.,.
CCCC(=O)Nc1cc(-c2cn3cccnc3n2)ccc1OC,.,.,.,.,63.0,.
Cc1ccccc1NC(=O)c1snc2c(=O)[nH]cnc12,/,.,.,/,.,.
COc1ccc(OCC(=O)NCCc2c[nH]c3ccccc23)cc1,/,.,.,/,64,.
CN(C(=S)Nc1ccccc1F)C1(c2ccccc2Cl)CCCCC1=O (centres undefined),/,.,.,.,.,.
COc1ccccc1C(=O)Nc1ccc(C(=O)c2ccccc2)cc1,/,.,.,/,.,.

# Screening results as filed in PubChem.
